Data: ChEMBL document CHEMBL1122071, “Avermectin acyl derivatives with anthelmintic activity” (1982)

Columns and labels:
Assay type in all cases: functional
[1] = system: Trichostrongylus colubriformis; assay: Minimal dose necessary to eliminate > 83% of Trichostrongylus colubriformis infection in gerbils
[2] = system: Trichostrongylus colubriformis; assay: Anthelmintic efficacy against Trichostrongylus colubriformis in sheep at dose of 0.1 mg/kg administered orally; conditions: route oral
Procedure, shortened: (§1)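 Lambs experimentally infected with mixed gastrointestinal nematodes (H. contortus, O. circumcincta, T. axei, T. colubriformis, C. oncophora, Oe. columbianum) were dosed orally, 1–3 sheep per dose. An untreated infected group of 6 was included, with worm burdens given as the geometric mean number of worms per lamb. Efficacy was scored against adult and, where listed, EL4 stages.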

Haemonchus contortus [3] = assay: Anthelmintic efficacy against adult Haemonchus contortus (H.c) in sheep at dose of 0.025 mg/kg administered orally; conditions: route oral
Procedure, shortened: (§2)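 Lambs were experimentally infected with mixed gastrointestinal nematodes: Haemonchus contortus, Ostertagia circumcincta, Trichostrongylus axei, T. colubriformis, Cooperia oncophora and Oesophagostomum columbianum. Dosing was oral, in mg/kg, with 3 sheep per dose group. An untreated infected group of 6 sheep served as reference, with worm burdens given as the geometric mean per lamb. Immature (EL4) and adult worms were scored separately.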

Cooperia oncophora [4] = assay: Anthelmintic efficacy against immature (EL4) Cooperia oncopphora (C.o) in sheep at dose of 0.1 mg/kg administered orally; conditions: route oral; procedure, shortened: as §2
Cooperia oncophora [5] = assay: Anthelmintic efficacy against adult Cooperia oncopphora (C.o) in sheep at dose of 0.025 mg/kg administered orally; 0-19%; procedure, shortened: as §1
Cooperia oncophora [6] = assay: Anthelmintic efficacy against adult Cooperia oncopphora (C.o) in sheep at dose of 0.05 mg/kg administered orally; 0-19%; procedure, shortened: as §1
Trichostrongylus axei [7] = assay: Anthelmintic efficacy against Trichostrongylus axei (T.a) in sheep at dose of 0.1 mg/kg administered orally; conditions: route oral; procedure, shortened: as §1
Trichostrongylus axei [8] = assay: Anthelmintic efficacy against Trichostrongylus axei (T.a) in sheep at dose of 0.025 mg/kg administered orally; 20-59%; procedure, shortened: as §1
Cooperia oncophora [9] = assay: Anthelmintic efficacy against immature (EL4) Cooperia oncopphora (C.o) in sheep at dose of 0.05 mg/kg administered orally; 60-89%
Trichostrongylus axei [10] = assay: Anthelmintic efficacy against Trichostrongylus axei (T.a) in sheep at dose of 0.05 mg/kg administered orally; conditions: route oral; procedure, shortened: as §2
[11] = system: Teladorsagia circumcincta; assay: Anthelmintic efficacy against adult Ostertagia circumcincta (O. c) in sheep at dose of 0.1 mg/kg administered orally; conditions: route oral; procedure, shortened: as §1
[12] = system: Teladorsagia circumcincta; assay: Anthelmintic efficacy against immature (EL4) Ostertagia circumcincta (O. c) in sheep at dose of 0.05 mg/kg administered orally; 0-19%
[13] = system: Teladorsagia circumcincta; assay: Anthelmintic efficacy against adult Ostertagia circumcincta (O. c) in sheep at dose of 0.05 mg/kg administered orally; conditions: route oral; procedure, shortened: as §2
[14] = system: Teladorsagia circumcincta; assay: Anthelmintic efficacy against immature (EL4) Ostertagia circumcincta (O. c) in sheep at dose of 0.1 mg/kg administered orally; 60-89%
[15] = system: Teladorsagia circumcincta; assay: Anthelmintic efficacy against immature (EL4) Ostertagia circumcincta (O. c) in sheep at dose of 0.025 mg/kg administered orally; conditions: route oral
[16] = system: Oesophagostomum columbianum; assay: Anthelmintic efficacy against Oseophagostomum columbianum (Oe. c) in sheep at dose of 0.025 mg/kg administered orally; conditions: route oral; procedure, shortened: as §2
[17] = system: Oesophagostomum columbianum; assay: Anthelmintic efficacy against Oseophagostomum columbianum (Oe. c) in sheep at dose of 0.05 mg/kg administered orally; conditions: route oral; procedure, shortened: as §2
[18] = system: Trichostrongylus colubriformis; assay: Anthelmintic efficacy against Trichostrongylus colubriformis (T.c) in sheep at dose of 0.05 mg/kg administered orally; conditions: route oral; procedure, shortened: as §2
[19] = system: Trichostrongylus colubriformis; assay: Anthelmintic efficacy against Trichostrongylus colubriformis (T.c) in sheep at dose of 0.025 mg/kg administered orally; conditions: route oral; procedure, shortened: as §1
Cooperia oncophora [20] = assay: Anthelmintic efficacy against adult Cooperia oncopphora (C.o) in sheep at dose of 0.1 mg/kg administered orally; 60-89%; procedure, shortened: as §1
[21] = system: Teladorsagia circumcincta; assay: Anthelmintic efficacy against adult Ostertagia circumcincta (O. c) in sheep at dose of 0.025 mg/kg administered orally; conditions: route oral; procedure, shortened: as §1
Haemonchus contortus [22] = assay: Anthelmintic efficacy against adult Haemonchus contortus (H.c) in sheep at dose of 0.1 mg/kg administered orally; conditions: route oral; procedure, shortened: as §1
Cooperia oncophora [23] = assay: Anthelmintic efficacy against immature (EL4) Cooperia oncopphora (C.o) in sheep at dose of 0.025 mg/kg administered orally; conditions: route oral
Haemonchus contortus [24] = assay: Anthelmintic efficacy against adult Haemonchus contortus (H.c) in sheep at dose of 0.05 mg/kg administered orally; conditions: route oral; procedure, shortened: as §2
[25] = system: Oesophagostomum columbianum; assay: Anthelmintic efficacy against Oseophagostomum columbianum (Oe. c) in sheep at dose of 0.1 mg/kg administered orally; conditions: route oral; procedure, shortened: as §1

CC[C@H](C)[C@H]1O[C@]2(CC(OC(C)=O)[C@@H]1C)C[C@@H]1C[C@@H](C/C=C(\C)[C@@H](OC3CC(OC)C(OC4CC(OC)C(OC(C)=O)C(C)O4)C(C)O3)[C@@H](C)/C=C/C=C3\CO[C@@H]4[C@H](OC(C)=O)C(C)=C[C@@H](C(=O)O1)[C@]34O)O2 (stereo partly specified)
Dose [1]: 0.5 mg/kg

CC[C@H](C)[C@H]1O[C@]2(C=C[C@@H]1C)C[C@@H]1C[C@@H](C/C=C(\C)[C@@H](O[C@H]3C[C@@H](OC)[C@@H](O[C@H]4C[C@@H](OC)[C@@H](O)[C@H](C)O4)[C@H](C)O3)[C@@H](C)/C=C/C=C3\CO[C@@H]4[C@H](O[Si](C)(C)C(C)(C)C)C(C)=C[C@@H](C(=O)O1)[C@]34O)O2
Dose [1]: >2.5 mg/kg

CC[C@H](C)[C@H]1O[C@]2(CC(O)[C@@H]1C)C[C@@H]1C[C@@H](C/C=C(\C)[C@@H](OC3CC(OC)C(OC4CC(OC)C(O)C(C)O4)C(C)O3)[C@@H](C)/C=C/C=C3\CO[C@@H]4[C@H](O)C(C)=C[C@@H](C(=O)O1)[C@]34O)O2 (stereo partly specified) [AVERMECTIN B2A]
Dose [1]: 0.0125 mg/kg

CC[C@H](C)[C@H]1O[C@]2(C=C[C@@H]1C)C[C@@H]1C[C@@H](C/C=C(\C)[C@@H](O[C@H]3C[C@@H](OC)[C@@H](O[C@H]4C[C@@H](OC)[C@@H](OC(C)=O)[C@H](C)O4)[C@H](C)O3)[C@@H](C)/C=C/C=C3\CO[C@@H]4[C@H](O)C(C)=C[C@@H](C(=O)O1)[C@]34O)O2
Efficacy [2]: >90% | Efficacy (Haemonchus contortus [3]): >90% | Efficacy (Cooperia oncophora [4]): >90% | Efficacy (Cooperia oncophora [5]): 0% | Efficacy (Cooperia oncophora [6]): 0% | Efficacy (Trichostrongylus axei [7]): >90% | Efficacy (Trichostrongylus axei [8]): 20% | Efficacy (Cooperia oncophora [9]): 60% | Efficacy (Trichostrongylus axei [10]): >90% | Efficacy [11]: >90% | Efficacy [12]: 0% | Dose [1]: 0.031 mg/kg | Efficacy [13]: >90% | Efficacy [14]: 60% | Efficacy [15]: 19% | Efficacy [16]: >90% | Efficacy [17]: >90% | Efficacy [18]: >90% | Efficacy [19]: >90% | Efficacy (Cooperia oncophora [20]): 60% | Efficacy [21]: >90% | Efficacy (Haemonchus contortus [22]): >90% | Efficacy (Cooperia oncophora [23]): 89% | Efficacy (Haemonchus contortus [24]): >90% | Efficacy [25]: >90%

CC[C@H](C)[C@H]1O[C@]2(C=C[C@@H]1C)C[C@@H]1C[C@@H](C/C=C(\C)[C@@H](O[C@H]3C[C@@H](OC)[C@@H](O[C@H]4C[C@@H](OC)[C@@H](OC(=O)C(C)(C)C)[C@H](C)O4)[C@H](C)O3)[C@@H](C)/C=C/C=C3\CO[C@@H]4[C@H](O)C(C)=C[C@@H](C(=O)O1)[C@]34O)O2
Dose [1]: 0.5 mg/kg

CC[C@H](C)[C@H]1O[C@]2(C=C[C@@H]1C)C[C@@H]1C[C@@H](C/C=C(\C)[C@@H](O[C@H]3C[C@@H](OC)[C@@H](O[C@H]4C[C@@H](OC)[C@@H](OC(=O)N(C)C)[C@H](C)O4)[C@H](C)O3)[C@@H](C)/C=C/C=C3\CO[C@@H]4[C@H](O)C(C)=C[C@@H](C(=O)O1)[C@]34O)O2
Dose [1]: 0.06 mg/kg

CC[C@H](C)[C@H]1O[C@]2(C=C[C@@H]1C)C[C@@H]1C[C@@H](C/C=C(\C)[C@@H](O[C@H]3C[C@@H](OC)[C@@H](O[C@H]4C[C@@H](OC)[C@@H](O)[C@H](C)O4)[C@H](C)O3)[C@@H](C)/C=C/C=C3\CO[C@@H]4[C@H](OC(C)=O)C(C)=C[C@@H](C(=O)O1)[C@]34O)O2
Dose [1]: 0.125 mg/kg
